Source: ChEMBL document CHEMBL1772966, “3,5-Bis(benzylidene)-1-[3-(2-hydroxyethylthio)propanoyl]piperidin-4-ones: a novel cluster of potent tumor-selective cytotoxins” (J Med Chem, 2011)
pIC50: −log10 of the molar value. Calls of active or inactive are those of the source. No cut-off for these calls is given here.

Assays:
[1] = test system: CCRF-CEM; assay: Anticancer activity against human CCRF-CEM cells; assay type: functional, cell-based
[2] = test system: COLO 205; assay: Anticancer activity against human COLO205 cells; assay type: functional, cell-based
[3] = Anticancer activity against human Molt4/C8 cells after 72 hrs; assay type: functional, cell-based; settings: MOLT-4, 72 h
[4] = test system: CCRF-CEM; assay: Anticancer activity against human CEM cells after 72 hrs; assay type: functional, cell-based
[5] = test system: L1210; assay: Anticancer activity against mouse L1210 cells after 48 hrs; assay type: functional, cell-based; settings: L1210, 48 h
[6] = test system: HL-60; assay: Anticancer activity against human HL60 cells; assay type: functional, cell-based
[7] = test system: K562; assay: Anticancer activity against human K562 cells; assay type: functional, cell-based
[8] = test system: RPMI-8226; assay: Anticancer activity against human RPMI8226 cells; assay type: functional, cell-based
[9] = test system: Mus musculus; assay: Toxicity in mouse assessed as mortality at 30 to 300 mg/kg, ip after 0.5 to 4 hrs; assay type: organism-based; design: dose 30-300 mg/kg, route intraperitoneal; settings: in vivo
In short: (§1)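 Mice dosed intraperitoneally at 30, 100 and 300 mg/kg; animals observed for deaths and neurological deficit at 0.5 and 4 h after injection.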

[10] = test system: Mus musculus; assay: Neurotoxicity in mouse at 30 to 300 mg/kg, ip after 0.5 to 4 hrs by rotarod method; assay type: toxicity, organism-based; design: dose 30-300 mg/kg, route intraperitoneal; settings: in vivo; in short: as §1
[11] = test system: HCT-116; assay: Anticancer activity against human HCT116 cells; assay type: functional, cell-based
[12] = test system: HCC 2998; assay: Anticancer activity against human HCC2998 cells; assay type: functional, cell-based
[13] = test system: HCT-15; assay: Anticancer activity against human HCT15 cells; assay type: functional, cell-based
[14] = test system: HT-29; assay: Anticancer activity against human HT-29 cells; assay type: functional, cell-based
[15] = test system: KM12; assay: Anticancer activity against human KM12 cells; assay type: functional, cell-based
[16] = test system: SW-620; assay: Anticancer activity against human SW620 cells; assay type: functional, cell-based
[17] = test system: Mus musculus; assay: Neurotoxicity in mouse at 30 to 300 mg/kg, ip after 0.5 hrs by rotarod method; assay type: toxicity, organism-based; design: dose 30-300 mg/kg, route intraperitoneal; settings: in vivo
In short: (§2)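 Mice given 30, 100 and 300 mg/kg by intraperitoneal injection; animals scored for mortality and neurotoxicity at 0.5 and 4 h after dosing.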

[18] = test system: HSC-2; assay: Selectivity index, ratio of average CC50 for normal human cell line to CC50 for human HSC2 cells
[19] = test system: HSC-3; assay: Selectivity index, ratio of average CC50 for normal human cell line to CC50 for human HSC3 cells
[20] = test system: HL-60; assay: Cytotoxicity against human HL60 cells after 48 hrs; assay type: functional; settings: HL-60, 48 h
[21] = test system: HSC-2; assay: Cytotoxicity against human HSC2 cells after 48 hrs; assay type: functional; settings: HSC-2, 48 h
[22] = test system: HSC-3; assay: Cytotoxicity against human HSC3 cells after 48 hrs; assay type: functional; settings: HSC-3, 48 h
[23] = test system: HSC-4; assay: Cytotoxicity against human HSC4 cells after 48 hrs; assay type: functional; settings: HSC-4, 48 h
[24] = Toxicity in mouse harboring L1210 cells; assay type: organism-based
[25] = Toxicity in mouse harboring P-388 cells; assay type: organism-based
[26] = test system: HL-60; assay: Selectivity index, ratio of average CC50 for normal human cell line to CC50 for human HL-60 cells
[27] = test system: HSC-4; assay: Selectivity index, ratio of average CC50 for normal human cell line to CC50 for human HSC4 cells
[28] = test system: MOLT-4; assay: Ratio of melphalan IC50 to compound IC50 for human Molt4/C8 cells; assay type: functional
[29] = test system: CCRF-CEM; assay: Ratio of melphalan IC50 to compound IC50 for human CEM cells; assay type: functional
[30] = Cytotoxicity against human HGF cells after 48 hrs; assay type: cell-based
[31] = test system: HL-60; assay: Induction of mitochondrial pathway-dependent apoptosis in human HL60 cells assessed as DNA fragmentation at 0.5 to 8 uM after 6 hrs by agarose gel electrophoresis; assay type: functional, cell-based
In short: (§3)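 Cells exposed 6 h to a range of concentrations; a UV-irradiated comparison was given 1 min of UV. Treated and control cells were then held 3 h in regular culture medium, after which DNA was extracted and run on 2% agarose gel electrophoresis.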

[32] = test system: HSC-2; assay: Induction of mitochondrial pathway-dependent apoptosis in human HSC2 cells assessed as DNA fragmentation at 0.5 to 8 uM after 6 hrs by agarose gel electrophoresis; assay type: functional, cell-based; in short: as §3
[33] = test system: HL-60; assay: Induction of mitochondrial pathway-dependent apoptosis in human HL60 cells assessed as caspase 3 activation at 1 to 3 uM; assay type: functional, cell-based
In short: (§4)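 Caspase-3 activity measured in lysates of treated HL-60 and HSC-2 cells: 100 μg protein per assay, incubated 2 h with the substrate. Mean ± SD of three experiments.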

[34] = test system: HSC-2; assay: Induction of mitochondrial pathway-dependent apoptosis in human HSC2 cells assessed as caspase 3 activation at 1 to 3 uM; assay type: functional, cell-based; in short: as §4
[35] = test system: L1210; assay: Ratio of melphalan IC50 to compound IC50 for mouse L1210 cells; assay type: functional
[36] = Cytotoxicity against human HPC cells after 48 hrs; assay type: cell-based
[37] = Cytotoxicity against human HPLF cells after 48 hrs; assay type: cell-based
[38] = test system: Rattus norvegicus; assay: Toxicity in rat assessed as mortality at 50 mg/kg, po measured upto 4 hrs; assay type: organism-based; design: dose 50 mg/kg, route oral; settings: in vivo
In short: (§5)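 Rats given a single oral dose of 50 mg/kg; monitored intermittently over 4 h for fatalities and neurological deficit.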

[39] = test system: Rattus norvegicus; assay: Neurotoxicity in rat at 50 mg/kg, po measured upto 4 hrs by rotarod method; assay type: toxicity, organism-based; design: dose 50 mg/kg, route oral; settings: in vivo; in short: as §5
[40] = test system: Mus musculus; assay: Neurotoxicity in mouse at 30 to 300 mg/kg, ip after 4 hrs by rotarod method; assay type: toxicity, organism-based; design: dose 30-300 mg/kg, route intraperitoneal; settings: in vivo; in short: as §2

SMILES	pIC50 [1]	pIC50 [2]	pIC50 [3]	pIC50 [4]	pIC50 [5]	pIC50 [6]	pIC50 [7]	Activity [9]	Activity [10]	pIC50 [11]	pIC50 [12]	pIC50 [13]	pIC50 [14]	pIC50 [15]	pIC50 [16]	Ratio [18]	Ratio [19]	CC50 [20]	CC50 [21]	CC50 [22]	other results
O=C1/C(=C/c2ccc(Cl)cc2)CN(C(=O)CCSCCS(=O)(=O)O)C/C1=C\c1ccc(Cl)cc1	5.03	4.62	4.45	4.38	4.00	4.59	4.55	Non-toxic	Non-toxic	4.55	4.65	4.52	4.60	4.60	4.53						pIC50 [8]: 4.74
O=C1/C(=C/c2ccccc2)CN(C(=O)CCSCCS(=O)(=O)O)C/C1=C\c1ccccc1			3.84	3.90	3.63			Non-toxic													Activity [17]: Toxic
O=C1/C(=C/c2ccc([N+](=O)[O-])cc2)CN(C(=O)CCSCCS(=O)(=O)O)C/C1=C\c1ccc([N+](=O)[O-])cc1			5.16	5.13	4.94			Non-toxic	Non-toxic												
N[C@@H](Cc1ccc(N(CCCl)CCCl)cc1)C(=O)O [MELPHALAN]													4.33			24.1	8.4	1.4 µM	8.7 µM	25 µM	CC50 [23]: 32 µM; LD50 [24]: 21.7 mg/kg; LD50 [25]: 21.7 mg/kg; Ratio [26]: 150; Ratio [27]: 6.6
O=C1/C(=C/c2ccc([N+](=O)[O-])cc2)CN(C(=O)CCSCCO)C/C1=C\c1ccc([N+](=O)[O-])cc1	7.40	7.22	6.31	6.32	5.41	7.00	7.22	Non-toxic	Non-toxic	6.96	6.55	6.68	7.00	6.77	7.15	17.3	8.5	0.44 µM	0.34 µM	0.69 µM	Ratio IC50 [28]: 6.7; Ratio IC50 [29]: 5.1; pIC50 [8]: 7.70; CC50 [23]: 0.38 µM; CC50 at 48 h [30]: 5.4 µM; Activity [31]: Active; Activity [32]: inactive; Activity [33]: Active; Activity [34]: inactive; Ratio IC50 [35]: 96; CC50 at 48 h [36]: 5.8 µM; CC50 at 48 h [37]: 6.4 µM; Ratio [26]: 13.3; Ratio [27]: 15.5
O=c1[nH]cc(F)c(=O)[nH]1 [FLUOROURACIL]	4.48	5.38				< 4.00	5.62			5.07	4.87	5.01	4.99	5.08	< 4.00						
O=C1/C(=C/c2ccc(Cl)cc2)CN(C(=O)CCSCCO)C/C1=C\c1ccc(Cl)cc1	6.68	6.34	6.38	6.16	5.19	6.49	7.00	Non-toxic	Non-toxic	6.77	5.96	6.59	6.59	6.72	6.77	17.1	8.3	1 µM	0.47 µM	0.97 µM	Ratio IC50 [28]: 7.6; Ratio IC50 [29]: 3.6; pIC50 [8]: 7.10; CC50 [23]: 0.51 µM; CC50 at 48 h [30]: 8.3 µM; Activity [31]: Active; Activity [32]: Active; Activity [33]: Active; Activity [34]: Active; Ratio IC50 [35]: 43; CC50 at 48 h [36]: 7.2 µM; CC50 at 48 h [37]: 8.6 µM; Ratio [26]: 8; Ratio [27]: 15.8
Cc1ccc(/C=C2\CN(C(=O)CCSCCS(=O)(=O)O)C/C(=C\c3ccc(C)cc3)C2=O)cc1			4.10	3.71	3.70			Non-toxic													Activity [17]: Toxic
Cc1ccc(/C=C2\CN(C(=O)CCSCCO)C/C(=C\c3ccc(C)cc3)C2=O)cc1			5.73	5.96	5.23			Non-toxic	Non-toxic							9.4	4.9	2.1 µM	0.89 µM	1.7 µM	Ratio IC50 [29]: 2.3; CC50 [23]: 1.2 µM; CC50 at 48 h [30]: 9.1 µM; Activity [38]: Non-toxic; Activity [39]: Non-toxic; CC50 at 48 h [36]: 7.5 µM; CC50 at 48 h [37]: 8.4 µM; Ratio [26]: 4; Ratio [27]: 6.9
COc1ccc(/C=C2\CN(C(=O)CCSCCO)C/C(=C\c3ccc(OC)cc3)C2=O)cc1	6.33	5.60	5.78	5.45	4.71	5.77	5.54	Non-toxic	Non-toxic	5.82	5.70	5.66	5.62	5.70	5.67	6.5	4.8	3.2 µM	2.41 µM	3.3 µM	Ratio IC50 [28]: 2; Ratio IC50 [29]: 6.6; pIC50 [8]: 6.48; CC50 [23]: 2.4 µM; CC50 at 48 h [30]: 17 µM; Ratio IC50 [35]: 6.6; CC50 at 48 h [36]: 14 µM; CC50 at 48 h [37]: 16 µM; Ratio [26]: 4.9; Ratio [27]: 6.5
O=C1/C(=C/c2ccccc2)CN(C(=O)CCSCCO)C/C1=C\c1ccccc1			6.18	6.24	5.42											9.2	5.3	1.7 µM	1.6 µM	2.8 µM	Ratio IC50 [28]: 4.9; Ratio IC50 [29]: 4.3; CC50 [23]: 1.3 µM; CC50 at 48 h [30]: 17 µM; CC50 at 48 h [36]: 14 µM; CC50 at 48 h [37]: 13 µM; Ratio [26]: 8.7; Ratio [27]: 11.3
COc1ccc(/C=C2\CN(C(=O)CCSCCS)C/C(=C\c3ccc(OC)cc3)C2=O)cc1			5.56	5.49	4.96			Non-toxic													Activity [17]: Toxic
COc1ccc(/C=C2\CN(C(=O)CCSCCS(=O)(=O)O)C/C(=C\c3ccc(OC)cc3)C2=O)cc1	< 4.00	< 4.00	3.81	3.70	3.64	< 4.00	4.26	Non-toxic		4.48	4.51	< 4.00	4.38	4.52	4.42						pIC50 [8]: 4.61; Activity [17]: Toxic; Activity [40]: Toxic
